Laboratory results taken from paper PMC3983390 (Journal of medicinal chemistry, 2014).
Read-outs that look alike come from different tables or passages of the source.

Experiments:
reserpine-treated rats = assay: Reversal of reserpine-induced hypolocomotion in rats; type: in vivo, rat; details: for reversal of akinesia (locomotor activity) in reserpine-treated rats: i.p., in DI water, 18 h after reserpine 5 mg/kg s.c.
Procedure, shortened: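 Male Sprague–Dawley rats (220–225 g) anaesthetised with isoflurane and given reserpine 5.0 mg/kg s.c. (acetic acid diluted in 5.5% glucose) or saline 18 h beforehand. After 1 h chamber acclimatisation, test compound (in water) given i.p. at 5 μmol/kg; reference agonist given s.c. Horizontal activity counted from infrared beam breaks for 6 h in 30-min bins. n = 4; mean ± SEM; one-way ANOVA with Dunnett vs saline controls.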

6-OHDA lesioned rats = assay: In vivo rotational experiment with 6-OHDA unilaterally lesioned rats; design: species or system rat; details: for rotational activity in 6-OHDA lesioned rats / duration of rotation / total number of rotations: i.p.
Procedure, shortened: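 Rats (290–320 g) with a unilateral 6-OHDA lesion of the left medial forebrain bundle. Lesion confirmed by apomorphine challenges, including 0.05 mg/kg at 21 days post-lesion with contralateral rotations counted for 30 min. Test compound given i.p. at 5 or 10 μmol/kg; controls were vehicle and apomorphine reference. Contralateral (clockwise) rotations counted in harnessed rotometry chambers from dosing, in 30-min bins, over 7–12 h.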

MN9D cells = assay: Neuroprotection against MPP+ toxicity in dopaminergic MN9D cells; type: cell-based, mouse; details: 1 h pretreatment, then cotreatment with 100 μM MPP+ for 24 h; MTT
Procedure, shortened: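 MN9D cells (mouse mesencephalic neuron × N18TG2 hybridoma) grown on poly-L-lysine in high-glucose DMEM with 10% serum and penicillin/streptomycin, 37 °C, 5% CO2. Seeded at 1 × 10^4 cells/well and equilibrated 40 h. Pretreated 1 h with test compound (0.001–20 μM; DMSO stock), then MPP+ added to 100 μM final for 24 h; controls 0.01% DMSO. MTT (0.5 mg/mL final) 3 h; formazan dissolved in DMSO/methanol 1:1; A570 minus A690. Three independent experiments, 4–6 replicates, mean ± SD; one-way ANOVA with Tukey vs MPP+.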

rD2L receptor = rD2L receptor (Rattus norvegicus, UniProt P61169); details: read-out: Ki (nM), rD2L [3H]spiroperidol; HEK-293 cells; from previous ref 44; cited from earlier work
Chain of rD2L receptor (P61169 whole entry): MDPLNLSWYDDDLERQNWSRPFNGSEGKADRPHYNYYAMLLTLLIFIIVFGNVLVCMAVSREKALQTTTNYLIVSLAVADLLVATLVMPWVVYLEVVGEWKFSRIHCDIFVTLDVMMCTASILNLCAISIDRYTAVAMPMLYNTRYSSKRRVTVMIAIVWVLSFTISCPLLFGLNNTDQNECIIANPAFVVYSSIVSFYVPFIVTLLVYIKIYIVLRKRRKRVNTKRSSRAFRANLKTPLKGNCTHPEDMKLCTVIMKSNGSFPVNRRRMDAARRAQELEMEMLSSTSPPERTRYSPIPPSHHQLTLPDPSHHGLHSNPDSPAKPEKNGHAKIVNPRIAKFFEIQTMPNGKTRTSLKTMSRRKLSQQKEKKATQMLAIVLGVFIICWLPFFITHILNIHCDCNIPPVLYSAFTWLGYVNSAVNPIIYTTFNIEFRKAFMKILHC

rD3 receptor = rD3 receptor (Rattus norvegicus, UniProt P19020); details: read-out: Ki (nM), rD3 [3H]spiroperidol; HEK-293 cells; from previous ref 44; cited from earlier work
Chain of rD3 receptor (P19020 whole entry): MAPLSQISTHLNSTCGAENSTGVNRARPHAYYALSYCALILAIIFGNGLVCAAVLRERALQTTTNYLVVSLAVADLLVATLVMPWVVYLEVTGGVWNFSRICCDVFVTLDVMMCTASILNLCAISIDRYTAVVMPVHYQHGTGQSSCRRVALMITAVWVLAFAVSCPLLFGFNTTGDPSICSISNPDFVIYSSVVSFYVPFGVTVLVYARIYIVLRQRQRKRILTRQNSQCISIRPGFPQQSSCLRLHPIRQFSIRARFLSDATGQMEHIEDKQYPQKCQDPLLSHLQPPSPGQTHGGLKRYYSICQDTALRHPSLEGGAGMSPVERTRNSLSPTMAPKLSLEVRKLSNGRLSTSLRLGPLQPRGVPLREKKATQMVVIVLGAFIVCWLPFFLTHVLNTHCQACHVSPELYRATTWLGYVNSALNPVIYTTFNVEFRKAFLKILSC

hD2 receptor [1] = molecular target: T1, hD2 receptor (Homo sapiens, UniProt P14416); details: GTPγS, compared with Emax of DA; cited from earlier work
T1 sequence (P14416 whole entry): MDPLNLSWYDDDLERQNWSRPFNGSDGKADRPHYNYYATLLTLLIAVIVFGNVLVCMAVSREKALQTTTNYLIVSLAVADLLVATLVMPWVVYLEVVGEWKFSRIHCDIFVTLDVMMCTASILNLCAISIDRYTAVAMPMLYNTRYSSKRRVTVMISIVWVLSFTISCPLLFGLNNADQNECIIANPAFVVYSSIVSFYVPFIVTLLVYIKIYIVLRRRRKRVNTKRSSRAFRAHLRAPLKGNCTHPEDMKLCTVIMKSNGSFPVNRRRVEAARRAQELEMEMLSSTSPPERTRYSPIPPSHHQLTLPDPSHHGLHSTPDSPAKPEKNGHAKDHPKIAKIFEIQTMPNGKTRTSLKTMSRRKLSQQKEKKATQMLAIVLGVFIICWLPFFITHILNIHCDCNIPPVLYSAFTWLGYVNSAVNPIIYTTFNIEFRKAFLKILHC

hD3 receptor [2] = molecular target: T2, hD3 receptor (Homo sapiens, UniProt P35462); details: GTPγS, compared with Emax of DA; cited from earlier work
T2 sequence (P35462 whole entry): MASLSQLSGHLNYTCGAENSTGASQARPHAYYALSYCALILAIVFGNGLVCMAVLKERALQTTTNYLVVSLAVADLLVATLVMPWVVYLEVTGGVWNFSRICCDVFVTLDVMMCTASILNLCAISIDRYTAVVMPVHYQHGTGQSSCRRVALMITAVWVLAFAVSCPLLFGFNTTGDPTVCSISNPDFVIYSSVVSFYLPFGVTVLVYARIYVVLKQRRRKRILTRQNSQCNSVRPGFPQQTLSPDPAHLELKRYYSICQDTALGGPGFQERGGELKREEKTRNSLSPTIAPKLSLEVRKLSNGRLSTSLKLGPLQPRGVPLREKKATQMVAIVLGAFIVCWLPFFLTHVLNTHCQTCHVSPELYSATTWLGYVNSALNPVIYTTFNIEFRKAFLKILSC

[3] = DPPH radical scavenging assay; details: 20 to 250 μM drug, 200 μM DPPH, methanol, 30 °C, 25 min; Figure 2
Procedure, shortened: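 Test compound in methanol as 20–250 μM solutions (before mixing), combined 1:1 with 200 μM methanolic DPPH. Plate shaken at 30 °C for 25 min. Controls were methanol plus DPPH, with methanol alone as background and ascorbic acid as standard. Absorbance read at 517 nm. % scavenging = (A control − A sample)/A control × 100.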

hD2 receptor [4] = molecular target: T1, hD2 receptor; assay: Stimulation of [35S]GTPγS binding to hD2 receptors expressed in CHO cells; type: biochemical; details: compared with Emax of DA
hD3 receptor [5] = molecular target: T2, hD3 receptor; assay: Stimulation of [35S]GTPγS binding to hD3 receptors expressed in CHO cells; type: biochemical; details: for agonist type at D3 receptor: GTPγS, compared with Emax of DA

## CCCN(CCN1CCN(c2ccc(-c3ccccc3)cc2)CC1)[C@H]1CCc2nc(N)sc2C1 [Compound 1a, (−)-N6-(2-(4-(Biphenyl-4-yl)piperazin-1-yl)-ethyl)-N6-propyl-4,5,6,7-tetrahydrobenzo[d]thiazole-2,6-diamine]
reserpine-treated rats; 5 μmol/kg
  reversal of akinesia (locomotor activity) in reserpine-treated rats: failed to produce any significant effect in reversing akinesia
reserpine-treated rats; dissolved in 10% beta-hydroxy cyclodextrin solution, 5 μmol/kg i.p.
  reversal of akinesia in reserpine-treated rats: more effective
6-OHDA lesioned rats
  rotational activity in 6-OHDA lesioned rats: failed to show any in vivo activity
MN9D cells
  protection of MN9D cells from MPP+ induced toxicity: able to protect the MN9D cells in a dose-dependent manner
rD2L receptor
  Ki: 186 ± 34 nM
rD3 receptor
  Ki: 2.1 ± 0.34 nM
hD2 receptor [1]
  agonist type at D2 receptor: full agonist
hD3 receptor [2]
  agonist type at D3 receptor: full agonist

## CCCN(CCN1CCN(c2ccc(-c3cccc(O)c3)cc2)CC1)[C@H]1CCc2c(O)cccc2C1 [(−)-11, (S)-6-((2-(4-(3′-Hydroxybiphenyl-4-yl)piperazin-1-yl)ethyl)-(propyl)amino)-5,6,7,8-tetrahydronaphthalen-1-ol]
[3]
  DPPH radical scavenging (antioxidant) activity: less antioxidant activity in this assay than (−)-9b

## O=C1O[C@H]([C@@H](O)CO)C(O)=C1O [ascorbic acid]
[3]
  DPPH radical scavenging (antioxidant) activity: inhibited DPPH radical activity dose dependently

## CN1CCc2cccc3c2[C@H]1Cc1ccc(O)c(O)c1-3 [apomorphine, reference compound]
6-OHDA lesioned rats; apomorphine 0.05 mg/kg, 21 days postlesion, recorded for 30 min
  average contralateral rotation: > 250

## CCCN(CCN1CCN(c2ccc(-c3cccc(OC)c3)cc2)CC1)[C@H]1CCc2nc(N)sc2C1 [Compound (−)-8b, (S)-N6-(2-(4-(3′-Methoxybiphenyl-4-yl)piperazin-1-yl)ethyl)-N6-propyl-4,5,6,7-tetrahydrobenzo[d]thiazole-2,6-diamine]
hD2 receptor [4]
  agonist type at D2 receptor: full agonist
hD3 receptor [5]; GTPγS EC50
  less potent at D3 receptor in comparison to 1a: 2 fold
hD3 receptor [5]
  agonist type at D3 receptor: partial agonist
reserpine-treated rats; 5 μmol/kg
  reversal of akinesia (locomotor activity) in reserpine-treated rats: highly efficacious in reversing akinesia
6-OHDA lesioned rats; 5 μmol/kg
  duration of rotation: more than 7 h
  total number of rotations: 3333 rotations
6-OHDA lesioned rats; 10 μmol/kg
  duration of rotation: more than 10 h
  total number of rotations: 5866 rotations
6-OHDA lesioned rats
  rotational activity in 6-OHDA lesioned rats: produced potent rotational activity in a dose-dependent manner
MN9D cells
  protection of MN9D cells from MPP+ induced toxicity: did not show any neuroprotection

## CCCN(CCC)CCc1cccc2c1CC(=O)N2 [ropinirole, Ropinirole, reference compound]
[3]
  DPPH radical scavenging (antioxidant) activity: poor activity
reserpine-treated rats; 5 μmol/kg, s.c., compared to the test compounds
  duration of action in reserpine-treated rats: much shorter duration of action
6-OHDA lesioned rats; 10 μmol/kg
  duration of action in 6-OHDA lesioned rats: much shorter duration of action

## CCCN(CCN1CCN(c2ccc(-c3cccc(O)c3)cc2)CC1)[C@H]1CCc2nc(N)sc2C1 [Compound (−)-9b, (S)-4′-(4-(2-((2-Amino-4,5,6,7-tetrahydrobenzo[d]thiazol-6-yl)(propyl)amino)ethyl)piperazin-1-yl)biphenyl-3-ol]
hD2 receptor [4]
  agonist type at D2 receptor: full agonist
hD3 receptor [5]; GTPγS EC50
  increase in D3 functional potency in comparison to 1a: 15 fold
hD3 receptor [5]; GTPγS EC50 ratio
  increase in functional selectivity (D2/D3) in comparison to 1a: 7 fold
hD3 receptor [5]
  agonist type at D3 receptor: full agonist
reserpine-treated rats; 5 μmol/kg
  reversal of akinesia (locomotor activity) in reserpine-treated rats: highly efficacious in reversing akinesia
6-OHDA lesioned rats; 5 μmol/kg
  duration of rotation: more than 7 h
  total number of rotations: 1839 rotations
6-OHDA lesioned rats; 10 μmol/kg
  duration of rotation: more than 10 h
  total number of rotations: 2653 rotations
6-OHDA lesioned rats
  rotational activity in 6-OHDA lesioned rats: produced potent rotational activity in a dose-dependent manner
MN9D cells
  protection of MN9D cells from MPP+ induced toxicity: able to protect the MN9D cells in a dose-dependent manner
